Hits are enriched below; roughly 1.9% of the tested compounds scored in any of these assays.
CHRM4 antagonist = CHRM4 antagonism in calcium assay. P08173. CHO-hM4 cells, ACh EC80, Fluo-8 calcium fluorescence. inhibition, % at 3 µM. 360,000 tested, 0.73% active;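 active means inhibition above its plate's cutoff, the mean inhibition of sample wells plus 3 SD, cut at about 27% in these data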;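 further: 0% = acetylcholine EC80 with DMSO and 100% = DMSO without agonist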
Target sequence (P08173 whole entry, looked up): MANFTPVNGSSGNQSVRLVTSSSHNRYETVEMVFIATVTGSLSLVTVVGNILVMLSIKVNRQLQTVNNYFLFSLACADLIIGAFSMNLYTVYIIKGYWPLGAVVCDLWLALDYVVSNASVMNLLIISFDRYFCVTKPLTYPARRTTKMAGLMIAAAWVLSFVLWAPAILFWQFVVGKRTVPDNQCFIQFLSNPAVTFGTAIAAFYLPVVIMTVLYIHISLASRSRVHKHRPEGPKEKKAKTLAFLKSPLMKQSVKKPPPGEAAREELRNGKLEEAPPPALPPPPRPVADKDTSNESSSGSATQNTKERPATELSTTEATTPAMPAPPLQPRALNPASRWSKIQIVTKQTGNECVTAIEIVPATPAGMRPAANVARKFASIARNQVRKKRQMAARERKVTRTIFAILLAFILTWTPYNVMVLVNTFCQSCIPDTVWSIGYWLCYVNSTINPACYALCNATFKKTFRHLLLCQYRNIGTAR
M5 PAM = potentiates acetylcholine response at human M5 receptor | activation, % at 3 µM | P08912 | 360,000 tested, 0.3% active | CHO-K1 hM5, Fluo-8 calcium, ACh EC20 PAM; 0% = ACh EC20, 100% = ACh EC100 | AID 624038;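 active means activation above the run cutoff, the mean activation of all test compounds plus 3 SD, cut at about 18% in these data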
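Assay system – human M5 receptor in CHO-K1 cells · Read-out – % activation, ACh-normalized · Technique – Fluo-8 calcium fluorescence · Dosing – single-point, 3 µM nominal · Incubation – Fluo-8 loading 80 min at 37 °C plus 30 min room temperature · Repeats – singlicate, one well per test compound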
CHRM5 antagonist = CHRM5 antagonism in calcium assay | P08912 | CHO-hM5 cells, Fluo-8 calcium fluorescence, ACh EC80 | inhibition, % at 3 µM | 360,000 tested, 0.59% active | AID 624040;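 active means inhibition above a per-plate cutoff, the mean of that plate's test compounds plus 3 SD, cut at about 27% in these data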;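 further: 0% = acetylcholine EC80 with DMSO and 100% = DMSO without agonist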
M4 PAM = positive allosteric modulators of human muscarinic M4 receptor; P08173; CHO-K1 hM4/Gqi5, Fluo-8 calcium fluorescence, ACh EC20; 0% = ACh EC20, 100% = maximal ACh; activation, % at 3 µM; 360,000 tested, 0.4% active; AID 624126;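 active means activation above its plate's cutoff, the mean activation of sample wells plus 3 SD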
CHRM5 agonist = agonists of human muscarinic M5 receptor (CHRM5); activation, % at 3 µM; P08912; 360,000 tested, 0.19% active; CHO-K1 hM5 cells, Fluo-8 calcium fluorescence; 0% DMSO wells, 100% maximal acetylcholine response;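 active means activation above the run's mean over test compounds plus 3 SD, cut at about 23% in these data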;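 further: signal is peak over basal fluorescence ratio across the kinetic read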
CHRM4 agonist = agonists of human muscarinic M4 receptor (CHRM4); P08173; CHO-K1 hM4/Gqi5, Fluo-8 calcium fluorescence; vehicle 0%, full acetylcholine response 100%; activation, % at 3 µM; 360,000 tested, 0.14% active;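 active means activation above the run mean over all test wells plus 3 SD, cut at about 32% in these data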;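 further: peak over basal fluorescence ratio per well then scaled between controls; 0% = DMSO wells and 100% = acetylcholine at EC100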
* = called active by the depositor; + = active, no number.

SMILES	CHRM4 antagonist	M5 PAM	CHRM5 antagonist	M4 PAM	CHRM5 agonist	CHRM4 agonist
C=CCn1c(SCCC)nc(O)cc1=O	2.5	-9.2	8.7	-3.7	22.2	62.1*
CCOC(=O)c1ccc(N=c2sc(C(=O)OC)cc(=O)n2Cc2ccco2)cc1	-5.0	-5.8	1.9	-4.7	-0.5	1.6
COc1cccc(CN2CCC2(C)C(=O)Nc2cccc(Oc3ccccc3)c2)c1F (stereo not given)	-2.8	-1.9	3.4	-3.6	0.2	-0.8
COc1ccc(NC(=O)c2nc[nH]c2C(=O)N(C)CCO)cc1	3.0	2.1	-6.6	-0.4	2.1	1.3
COC1=CC(=O)OC(c2ccccc2)C1 (stereo not given)	-5.8	-2.1	3.5	8.0	0.8	1.8
COC(=O)[C@@]12C[C@@H](CC(=O)N3CCCCC3)C(=O)N(Cc3ccccc3)C1=CCC(C)(C)C2	-10.2	-4.7	9.0	5.8	-1.2	5.1
COc1ccc(C(=O)NCc2ccc3c(c2)cc(C)n3C)cc1OC	-2.4	0.0	10.5	4.9	1.4	2.1
O=C1C2CSCN2C(=O)CN1CCCN1CCN(C(c2ccccc2)c2ccccc2)CC1 (stereo not given)	32.0*	-19.0	21.0	-16.3	-10.5	0.9
CCC(C)c1ccccc1NC(=O)COc1ccc(-n2cnnn2)cc1 (stereo not given)	-13.2	0.8	0.2	20.4*	0.9	2.5
COc1ccc(C(=O)Oc2ccc3ccc(=O)oc3c2)cc1	-16.2	-4.3	2.3	3.0	-2.4	7.6
CC(=O)Nc1c(Cl)cnn(-c2ccccc2)c1=O	-12.8	21.9*	-10.7	-6.2	-0.1	0.6
CCN(CC)Cc1ccccc1Sc1ccccc1	52.9*	-18.2	99.0*	-16.9	-8.8	0.5
CC(=O)c1cc2c(cc1NS(=O)(=O)c1ccccc1)OCO2	29.9*	-5.4	14.1	-10.3	-7.1	1.7
Cc1oc2nc(SCC(=O)N3CCCCC3)nc(N)c2c1C	-7.9	-1.8	7.2	19.8*	-2.6	1.0
CCC1CCCCN1C(=O)C(=O)c1cn(CC(=O)N(CC)CC)c2ccccc12 (stereo not given)	1.4	-1.6	8.6	-6.2	-4.2	-0.4
O=C(Nc1ccccc1)Nc1ccccc1NS(=O)(=O)c1cccs1	-17.2	-15.1	3.4	-6.0	8.0	12.8
Cc1ccc(NC(=O)Cn2cc(C=O)c3ccccc32)cc1	2.8	-14.0	26.4	-7.0	-2.6	6.7
O=S(=O)(Nc1ccc(-c2csc(-c3ccccc3)n2)cc1)c1ccc(F)cc1	2.9	0.3	4.6	31.3*	-1.2	-0.1
Cc1[nH]c2ccc3c(ncn3CCC#N)c2c1C	30.5*	1.9	8.0	13.8	2.1	1.1
O=C(O)C1CCCN1S(=O)(=O)c1ccccc1 (stereo not given)	-6.8	26.0*	-8.8	38.9*	0.7	1.5
CN(C)S(=O)(=O)c1ccc(C(=O)N2CCN=C2SCc2cccnc2)cc1	14.2	4.0	-1.3	19.5*	-5.0	2.1
CN(N)c1nc(C(F)(F)F)nc2ccccc12	-1.7	-3.8	-0.3	0.9	-2.9	-0.4
CN1C(=O)[C@H]2[C@@H](c3ccc(C(F)(F)F)cc3)N[C@]3(CCCN(Cc4ccc(C(F)(F)F)cc4)C3=O)[C@H]2C1=O	-5.3	-2.2	7.0	1.4	-0.7	0.6
Cc1ccc(NC(=O)CN(C)C(=O)c2ccc(NS(=O)(=O)c3cccc([N+](=O)[O-])c3)cc2)cc1	7.9	3.2	0.6	0.4	-2.9	0.5
Cc1n[nH]c2ccccc2c1=O	-1.7	2.1	2.4	0.3	1.6	0.3
SMILES	CHRM4 antagonist	M5 PAM	CHRM5 antagonist	M4 PAM	CHRM5 agonist	CHRM4 agonist
CCOC(=O)C1CCCN(CCc2ccccc2)C1 (stereo not given)	36.7*	-31.7	20.3	-15.2	-16.8	0.6
CC(C)(C)C(=O)c1c(N)[nH]c(C(=O)c2ccccc2)c1-c1cc2ccccc2nc1Cl	1.5	-0.8	7.1	-1.4	2.3	4.6
Oc1ccc(N=C/C=C/c2cccc(Br)c2)cc1-c1nc2ccccc2s1	-1.0	-3.5	8.2	31.6*	2.6	-0.3
CS(=O)(=O)c1ccc(S(=O)(=O)N2CCN(C(=O)C(O)c3ccccc3)CC2)cc1 (stereo not given)	-0.2	0.4	-6.2	-2.2	0.2	2.5
COc1ccc(N2Cc3ccc(OC)c(OC)c3C2=O)cc1	59.8*	-9.3	16.1	-17.8	-2.8	0.0
CCOc1ccc(OCCSc2nc3ccccc3[nH]2)cc1	4.2	-14.2	8.9	-3.6	1.5	10.7
CC(NC(=O)Cn1ccsc1=N)C12CC3CC(CC(C3)C1)C2 (stereo not given)	-6.6	-1.2	-2.3	-3.5	-9.9	6.5
NC(=O)c1ccc[n+]([C@H]2O[C@@H](COP(=O)([O-])OP(=O)(O)OC[C@H]3O[C@@H](n4cnc5c(N)ncnc54)[C@H](O)[C@@H]3O)[C@H](O)[C@@H]2O)c1	0.3	-6.9	-0.1	-1.7	24.9*	79.7*
COc1ccc(Cn2cc(CN3CC(N(C)C)CS3(=O)=O)nn2)cc1 (stereo not given)	-4.1	12.2	-6.0	11.6	1.9	1.4
Cn1c(=O)c2c(O)cc(=O)[nH]c2n(-c2ccccc2)c1=O	-1.5	-4.7	1.6	2.4	-1.9	0.4
CN(NS(=O)(=O)c1ccc(Br)cc1)c1nc(C(F)(F)F)nc2ccccc12	-10.0	-9.4	28.6*	1.7	0.1	4.9
CCN1CCc2c(sc(NC(=O)Nc3ccc(Cl)c(Cl)c3)c2C(N)=O)C1	51.2*	-19.2	58.0*	-43.7	76.7*	123.8*
O=C(CC(c1ccccc1)c1cc(Cl)ccc1O)N1CCCC1 (stereo not given)	2.7	-4.2	8.3	-15.8	-15.4	-0.7
COc1ccccc1CNC(=O)CN1C(=O)c2ccc([N+](=O)[O-])cc2C1=O	11.5	-11.5	29.6*	-8.7	-2.5	3.9
CCNC(=O)C1(C)CCCN(C(=O)c2ccc3c(c2)C(C)(C)CCC3(C)C)C1 (stereo not given)	-21.1	1.2	6.4	2.4	4.8	3.2
CC1(c2ccc(OC(F)F)cc2)NC(=O)N(CC(=O)Nc2ccc(Cl)cc2F)C1=O (stereo not given)	2.9	4.1	2.6	-2.7	30.4*	31.3
